Data on one molecule can be found in publication PMC10582660 (Clinical and Translational Science, 2023).

For data set [1] the following is noted: after oral administration; cited from earlier work.
In a further data set the target is T1, OATP2B1 (Homo sapiens, UniProt O94956).
T1 sequence (O94956 1-709): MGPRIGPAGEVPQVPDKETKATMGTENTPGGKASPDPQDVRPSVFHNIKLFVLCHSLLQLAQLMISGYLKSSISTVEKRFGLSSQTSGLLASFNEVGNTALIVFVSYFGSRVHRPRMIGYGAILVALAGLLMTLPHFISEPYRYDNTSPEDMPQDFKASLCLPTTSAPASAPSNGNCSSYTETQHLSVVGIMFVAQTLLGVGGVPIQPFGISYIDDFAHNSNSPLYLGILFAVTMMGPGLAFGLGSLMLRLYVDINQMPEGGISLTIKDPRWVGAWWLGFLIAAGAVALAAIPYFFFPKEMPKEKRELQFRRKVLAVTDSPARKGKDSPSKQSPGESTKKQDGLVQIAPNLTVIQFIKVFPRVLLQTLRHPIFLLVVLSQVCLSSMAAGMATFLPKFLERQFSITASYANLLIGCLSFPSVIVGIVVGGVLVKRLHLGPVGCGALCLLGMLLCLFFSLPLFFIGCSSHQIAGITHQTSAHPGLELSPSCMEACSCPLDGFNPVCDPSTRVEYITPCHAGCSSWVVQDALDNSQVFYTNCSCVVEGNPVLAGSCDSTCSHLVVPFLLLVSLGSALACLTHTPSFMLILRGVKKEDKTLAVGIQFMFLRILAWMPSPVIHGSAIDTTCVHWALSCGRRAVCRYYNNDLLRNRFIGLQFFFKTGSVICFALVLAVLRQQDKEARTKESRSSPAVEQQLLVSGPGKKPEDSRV
Kind of data set: Raloxifene as a substrate for uptake transporters. The class given is in vitro ADME. The following applies: raloxifene 1, 10 μM, 2, 20 min, two‐fold cutoff. In short, it runs like this: (§1)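 Uptake of test compound (1 and 10 μM, 2 and 20 min) measured in transporter-expressing HEK293 or MDCKII cells or inside-out membrane vesicles. Run with positive-control probe substrates and inhibitors, plus empty-vector or untransfected control cells. Fold-accumulation relative to control cells judged against a two-fold cutoff for substrate status.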

The next data set addresses T2, OAT3 (Homo sapiens, UniProt Q8TCC7).
T2 sequence (Q8TCC7 1-542): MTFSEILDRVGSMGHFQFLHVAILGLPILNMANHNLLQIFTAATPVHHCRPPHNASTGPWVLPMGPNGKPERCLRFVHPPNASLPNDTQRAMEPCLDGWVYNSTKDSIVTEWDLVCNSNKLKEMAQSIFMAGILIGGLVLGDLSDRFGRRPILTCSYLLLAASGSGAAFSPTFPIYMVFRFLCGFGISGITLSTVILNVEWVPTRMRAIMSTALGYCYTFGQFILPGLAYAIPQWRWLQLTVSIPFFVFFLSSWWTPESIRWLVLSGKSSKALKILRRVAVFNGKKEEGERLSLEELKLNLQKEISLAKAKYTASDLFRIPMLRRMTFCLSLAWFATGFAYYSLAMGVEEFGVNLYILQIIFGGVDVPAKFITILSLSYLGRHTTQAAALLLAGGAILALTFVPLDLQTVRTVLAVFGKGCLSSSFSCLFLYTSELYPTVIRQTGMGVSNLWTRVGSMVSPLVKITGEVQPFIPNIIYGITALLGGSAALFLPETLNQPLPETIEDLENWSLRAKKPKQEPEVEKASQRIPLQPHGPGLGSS
The data set is described as follows: Raloxifene as a substrate for uptake transporters. The class given is in vitro ADME. As to conditions: raloxifene 1, 10 μM, 2, 20 min, two‐fold cutoff. In short, it runs like this:
as §1

The target of the next data set is T3, OCT1 (Homo sapiens, UniProt O15245).
T3 sequence (O15245 1-554): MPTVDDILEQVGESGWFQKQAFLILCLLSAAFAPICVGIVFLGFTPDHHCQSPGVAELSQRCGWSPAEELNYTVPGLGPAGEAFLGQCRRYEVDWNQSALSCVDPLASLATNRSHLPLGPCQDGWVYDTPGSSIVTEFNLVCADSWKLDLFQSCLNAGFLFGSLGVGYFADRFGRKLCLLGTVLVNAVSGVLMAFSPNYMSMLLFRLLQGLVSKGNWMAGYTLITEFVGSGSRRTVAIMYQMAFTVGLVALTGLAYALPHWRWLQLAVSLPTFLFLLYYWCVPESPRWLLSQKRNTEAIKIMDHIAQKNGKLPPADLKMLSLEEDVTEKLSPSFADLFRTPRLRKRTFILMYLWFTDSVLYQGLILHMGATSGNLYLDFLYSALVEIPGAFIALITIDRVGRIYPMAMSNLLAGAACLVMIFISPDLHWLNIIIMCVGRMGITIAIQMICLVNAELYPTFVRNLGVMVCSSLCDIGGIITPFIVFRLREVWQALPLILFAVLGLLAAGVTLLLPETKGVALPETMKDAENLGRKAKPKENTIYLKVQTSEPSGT
The data set is described as follows: Raloxifene as a substrate for uptake transporters. As to conditions: raloxifene 1, 10 μM, 2, 20 min, two‐fold cutoff. It is filed as in vitro ADME. In short, it runs like this: as §1

In a further data set the target is T4, OATP1B1 (Homo sapiens, UniProt Q9Y6L6).
T4 sequence (Q9Y6L6 1-691): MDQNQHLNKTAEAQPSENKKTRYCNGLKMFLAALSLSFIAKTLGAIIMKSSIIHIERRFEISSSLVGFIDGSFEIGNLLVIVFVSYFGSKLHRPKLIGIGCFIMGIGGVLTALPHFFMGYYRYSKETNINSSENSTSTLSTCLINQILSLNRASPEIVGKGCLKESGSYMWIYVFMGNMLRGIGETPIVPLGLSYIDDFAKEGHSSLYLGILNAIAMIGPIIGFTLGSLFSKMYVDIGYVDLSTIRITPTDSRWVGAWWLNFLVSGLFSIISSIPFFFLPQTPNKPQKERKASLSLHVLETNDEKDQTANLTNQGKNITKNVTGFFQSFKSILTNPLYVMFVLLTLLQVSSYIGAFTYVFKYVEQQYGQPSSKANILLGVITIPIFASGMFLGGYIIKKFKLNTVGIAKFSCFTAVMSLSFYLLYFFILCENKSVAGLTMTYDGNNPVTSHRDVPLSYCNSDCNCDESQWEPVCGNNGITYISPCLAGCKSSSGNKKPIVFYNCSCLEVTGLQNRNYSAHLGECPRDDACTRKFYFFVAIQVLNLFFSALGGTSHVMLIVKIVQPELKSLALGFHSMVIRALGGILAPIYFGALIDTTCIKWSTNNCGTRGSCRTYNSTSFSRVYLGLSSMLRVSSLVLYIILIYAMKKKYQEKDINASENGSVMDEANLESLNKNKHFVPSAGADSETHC
The data set is described as follows: Raloxifene as a substrate for uptake transporters. The class given is in vitro ADME. The following applies: raloxifene 1, 10 μM, 2, 20 min, two‐fold cutoff. In short, it runs like this: as §1

As for `O=C(c1ccc(OCCN2CCCCC2)cc1)c1c(-c2ccc(O)cc2)sc2cc(O)ccc12` [Raloxifene, raloxifene, reference compound], the oral bioavailability in data set [1] was less than 2%. Further, the “fold‐accumulation” value at OATP2B1 is 0.82–1.00; on OAT3, 0.75–1.03; at OCT1, 1.13–1.52; at OATP1B1, 1.04–1.19.
